Experimental data: ChEMBL document CHEMBL5678808, “Human target validation of phosphoinositide 3-kinase (PI3K)β: effects on platelets and insulin sensitivity, using AZD6482 a novel PI3Kβ inhibitor” (J Thromb Haemost, 2012)
Active and inactive are the calls of the source. The calls are words filed in the database; no cut-off is given here.

Legend:
[1] = molecular target: Serine/threonine-protein kinase mTOR (Homo sapiens, UniProt P42345); experiment: Inhibition of mTOR (unknown origin)
Aurora kinase B = Aurora kinase B (Homo sapiens, UniProt Q96GD4); experiment: Inhibition of human AurKB
Chain of Aurora kinase B (Q96GD4 whole entry): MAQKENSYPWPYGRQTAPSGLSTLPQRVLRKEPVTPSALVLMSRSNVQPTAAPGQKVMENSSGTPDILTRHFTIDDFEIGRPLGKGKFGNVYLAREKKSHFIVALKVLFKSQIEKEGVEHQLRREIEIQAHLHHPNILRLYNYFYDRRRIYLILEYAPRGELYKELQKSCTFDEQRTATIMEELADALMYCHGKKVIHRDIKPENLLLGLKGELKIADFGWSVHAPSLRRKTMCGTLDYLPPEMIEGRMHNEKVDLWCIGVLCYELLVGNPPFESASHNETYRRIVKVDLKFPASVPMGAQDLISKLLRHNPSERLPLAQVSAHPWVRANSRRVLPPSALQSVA

[2] = molecular target: Tyrosine-protein kinase ZAP-70 (Homo sapiens, UniProt P43403); experiment: Inhibition of human ZAP70
Chain of Tyrosine-protein kinase ZAP-70 (P43403 whole entry): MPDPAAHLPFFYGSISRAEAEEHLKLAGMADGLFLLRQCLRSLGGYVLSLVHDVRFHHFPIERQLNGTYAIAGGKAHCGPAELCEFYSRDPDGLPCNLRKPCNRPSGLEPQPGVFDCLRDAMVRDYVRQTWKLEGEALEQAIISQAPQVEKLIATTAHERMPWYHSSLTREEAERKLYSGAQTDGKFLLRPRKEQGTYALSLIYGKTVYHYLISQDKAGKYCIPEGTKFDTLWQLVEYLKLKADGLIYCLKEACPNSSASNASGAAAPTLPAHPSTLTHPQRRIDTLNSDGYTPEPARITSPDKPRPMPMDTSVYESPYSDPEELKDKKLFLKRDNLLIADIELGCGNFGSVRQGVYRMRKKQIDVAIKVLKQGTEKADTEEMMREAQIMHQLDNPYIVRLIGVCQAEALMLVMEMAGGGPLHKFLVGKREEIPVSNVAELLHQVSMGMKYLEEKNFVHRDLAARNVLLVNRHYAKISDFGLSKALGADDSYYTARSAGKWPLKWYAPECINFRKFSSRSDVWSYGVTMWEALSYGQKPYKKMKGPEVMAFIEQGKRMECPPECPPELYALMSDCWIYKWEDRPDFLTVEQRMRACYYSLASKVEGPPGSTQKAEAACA

[3] = molecular target: Glycogen synthase kinase-3 beta (Homo sapiens) (UniProt P49841); experiment: Inhibition of human GSK3b at 10 uM relative to control
Chain of Glycogen synthase kinase-3 beta (Homo sapiens) (P49841 whole entry, looked up): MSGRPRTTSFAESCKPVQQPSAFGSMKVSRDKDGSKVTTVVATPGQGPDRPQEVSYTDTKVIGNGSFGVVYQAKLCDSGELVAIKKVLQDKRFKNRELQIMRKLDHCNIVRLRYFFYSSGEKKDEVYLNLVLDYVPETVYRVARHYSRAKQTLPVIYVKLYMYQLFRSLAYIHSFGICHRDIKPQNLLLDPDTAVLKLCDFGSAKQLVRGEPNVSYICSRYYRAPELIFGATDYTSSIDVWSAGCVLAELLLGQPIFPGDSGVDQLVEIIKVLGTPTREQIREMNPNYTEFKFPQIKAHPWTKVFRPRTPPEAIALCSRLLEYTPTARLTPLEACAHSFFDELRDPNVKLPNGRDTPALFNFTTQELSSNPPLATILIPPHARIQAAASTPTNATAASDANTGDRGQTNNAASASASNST

[4] = molecular target: Serine/threonine-protein kinase PAK 5 (Homo sapiens) (UniProt Q9P286); experiment: Inhibition of human PAK5 at 10 uM relative to control
Chain of Serine/threonine-protein kinase PAK 5 (Homo sapiens) (Q9P286 whole entry, looked up): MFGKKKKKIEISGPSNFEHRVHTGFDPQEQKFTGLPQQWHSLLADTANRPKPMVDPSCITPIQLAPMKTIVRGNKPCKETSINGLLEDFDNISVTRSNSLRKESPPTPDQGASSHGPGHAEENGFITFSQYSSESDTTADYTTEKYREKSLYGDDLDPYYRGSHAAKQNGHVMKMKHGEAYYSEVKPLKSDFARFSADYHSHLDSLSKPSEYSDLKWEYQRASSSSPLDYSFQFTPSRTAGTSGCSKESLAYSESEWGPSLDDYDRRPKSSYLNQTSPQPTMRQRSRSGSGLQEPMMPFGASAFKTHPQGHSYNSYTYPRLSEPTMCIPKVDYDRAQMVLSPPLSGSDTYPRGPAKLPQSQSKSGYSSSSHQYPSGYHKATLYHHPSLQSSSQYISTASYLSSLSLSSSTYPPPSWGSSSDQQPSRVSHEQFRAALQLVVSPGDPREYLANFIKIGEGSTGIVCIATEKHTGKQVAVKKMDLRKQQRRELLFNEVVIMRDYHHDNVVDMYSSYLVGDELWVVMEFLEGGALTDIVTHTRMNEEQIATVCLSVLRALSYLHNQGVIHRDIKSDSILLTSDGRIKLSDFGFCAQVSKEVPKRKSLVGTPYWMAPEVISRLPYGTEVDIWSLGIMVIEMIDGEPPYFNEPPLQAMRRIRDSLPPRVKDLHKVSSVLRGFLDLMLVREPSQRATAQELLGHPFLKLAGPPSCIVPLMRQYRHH

[5] = molecular target: Ribosomal protein S6 kinase alpha-1 (Homo sapiens) (UniProt Q15418); experiment: Inhibition of MAPK Activated Protein Kinase-1a (unknown origin) at 10 uM relative to control
[6] = molecular target: Rho-associated protein kinase 2 (Rattus norvegicus) (UniProt Q62868); experiment: Inhibition of rat ROCK2 at 10 uM relative to control
Chain of Rho-associated protein kinase 2 (Rattus norvegicus) (Q62868 whole entry, looked up): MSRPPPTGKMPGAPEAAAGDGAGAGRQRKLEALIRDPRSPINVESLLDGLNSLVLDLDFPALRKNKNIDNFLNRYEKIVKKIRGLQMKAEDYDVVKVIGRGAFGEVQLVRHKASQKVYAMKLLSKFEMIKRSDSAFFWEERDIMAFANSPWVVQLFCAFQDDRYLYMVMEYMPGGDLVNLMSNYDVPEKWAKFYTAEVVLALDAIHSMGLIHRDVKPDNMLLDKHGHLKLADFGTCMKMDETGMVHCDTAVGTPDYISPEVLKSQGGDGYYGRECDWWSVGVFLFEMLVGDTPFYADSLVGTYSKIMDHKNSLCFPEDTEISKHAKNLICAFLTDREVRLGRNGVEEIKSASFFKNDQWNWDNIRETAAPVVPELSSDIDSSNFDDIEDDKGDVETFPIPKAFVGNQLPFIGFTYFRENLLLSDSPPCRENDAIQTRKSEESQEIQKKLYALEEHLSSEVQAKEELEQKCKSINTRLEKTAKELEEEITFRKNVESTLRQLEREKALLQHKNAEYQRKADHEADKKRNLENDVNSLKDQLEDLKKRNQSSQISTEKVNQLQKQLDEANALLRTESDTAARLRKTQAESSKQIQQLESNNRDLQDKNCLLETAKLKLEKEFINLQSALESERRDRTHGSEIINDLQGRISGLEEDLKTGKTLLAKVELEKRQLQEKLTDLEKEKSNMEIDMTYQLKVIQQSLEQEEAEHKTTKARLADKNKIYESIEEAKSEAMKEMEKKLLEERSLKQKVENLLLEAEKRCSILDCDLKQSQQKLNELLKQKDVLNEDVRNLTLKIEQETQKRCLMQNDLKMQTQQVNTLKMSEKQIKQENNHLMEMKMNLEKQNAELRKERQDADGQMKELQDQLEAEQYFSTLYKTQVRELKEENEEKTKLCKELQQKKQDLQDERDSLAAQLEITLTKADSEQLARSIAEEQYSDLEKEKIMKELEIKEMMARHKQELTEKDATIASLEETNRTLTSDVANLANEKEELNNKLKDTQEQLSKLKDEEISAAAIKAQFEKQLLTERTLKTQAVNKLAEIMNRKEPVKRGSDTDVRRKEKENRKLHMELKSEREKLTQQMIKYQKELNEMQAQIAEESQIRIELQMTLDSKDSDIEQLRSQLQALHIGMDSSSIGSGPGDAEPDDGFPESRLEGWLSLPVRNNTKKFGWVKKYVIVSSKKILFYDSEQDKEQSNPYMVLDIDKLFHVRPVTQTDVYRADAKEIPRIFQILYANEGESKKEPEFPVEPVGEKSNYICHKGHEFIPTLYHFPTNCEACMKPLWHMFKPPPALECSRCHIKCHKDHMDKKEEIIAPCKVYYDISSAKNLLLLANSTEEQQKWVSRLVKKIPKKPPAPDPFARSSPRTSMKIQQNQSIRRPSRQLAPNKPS

[7] = molecular target: Serine/threonine-protein kinase Sgk1 (Homo sapiens) (UniProt O00141); experiment: Inhibition of human SGK at 10 uM relative to control
[8] = molecular target: Mitogen-activated protein kinase 15 (Homo sapiens) (UniProt Q8TD08); experiment: Inhibition of human MAPK15 at 10 uM relative to control
Chain of Mitogen-activated protein kinase 15 (Homo sapiens) (Q8TD08 whole entry): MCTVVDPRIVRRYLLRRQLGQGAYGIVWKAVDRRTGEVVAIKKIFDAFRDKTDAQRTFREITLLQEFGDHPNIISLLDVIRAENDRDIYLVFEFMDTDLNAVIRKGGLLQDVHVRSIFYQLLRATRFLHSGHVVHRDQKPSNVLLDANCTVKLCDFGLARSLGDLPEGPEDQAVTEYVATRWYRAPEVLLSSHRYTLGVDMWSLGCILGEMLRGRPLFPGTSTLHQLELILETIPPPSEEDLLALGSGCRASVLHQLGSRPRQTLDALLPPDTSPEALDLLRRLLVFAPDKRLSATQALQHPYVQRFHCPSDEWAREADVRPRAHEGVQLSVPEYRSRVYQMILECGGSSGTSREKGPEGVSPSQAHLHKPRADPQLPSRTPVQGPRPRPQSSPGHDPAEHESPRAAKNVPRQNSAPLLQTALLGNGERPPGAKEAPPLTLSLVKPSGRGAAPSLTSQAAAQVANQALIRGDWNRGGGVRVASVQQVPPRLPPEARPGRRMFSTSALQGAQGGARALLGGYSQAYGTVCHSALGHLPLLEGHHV

[9] = molecular target: Mitogen-activated protein kinase 10 (Homo sapiens) (UniProt P53779); experiment: Inhibition of human JNK3 at 10 uM relative to control
[10] = molecular target: MAP kinase-activated protein kinase 3 (Homo sapiens) (UniProt Q16644); experiment: Inhibition of human MAPKAP-K3 at 10 uM relative to control
[11] = molecular target: Dual specificity tyrosine-phosphorylation-regulated kinase 2 (Homo sapiens) (UniProt Q92630); experiment: Inhibition of human DYRK2 at 10 uM relative to control
[12] = molecular target: Maternal embryonic leucine zipper kinase (Homo sapiens) (UniProt Q14680); experiment: Inhibition of human MELK at 10 uM relative to control
Chain of Maternal embryonic leucine zipper kinase (Homo sapiens) (Q14680 whole entry, looked up): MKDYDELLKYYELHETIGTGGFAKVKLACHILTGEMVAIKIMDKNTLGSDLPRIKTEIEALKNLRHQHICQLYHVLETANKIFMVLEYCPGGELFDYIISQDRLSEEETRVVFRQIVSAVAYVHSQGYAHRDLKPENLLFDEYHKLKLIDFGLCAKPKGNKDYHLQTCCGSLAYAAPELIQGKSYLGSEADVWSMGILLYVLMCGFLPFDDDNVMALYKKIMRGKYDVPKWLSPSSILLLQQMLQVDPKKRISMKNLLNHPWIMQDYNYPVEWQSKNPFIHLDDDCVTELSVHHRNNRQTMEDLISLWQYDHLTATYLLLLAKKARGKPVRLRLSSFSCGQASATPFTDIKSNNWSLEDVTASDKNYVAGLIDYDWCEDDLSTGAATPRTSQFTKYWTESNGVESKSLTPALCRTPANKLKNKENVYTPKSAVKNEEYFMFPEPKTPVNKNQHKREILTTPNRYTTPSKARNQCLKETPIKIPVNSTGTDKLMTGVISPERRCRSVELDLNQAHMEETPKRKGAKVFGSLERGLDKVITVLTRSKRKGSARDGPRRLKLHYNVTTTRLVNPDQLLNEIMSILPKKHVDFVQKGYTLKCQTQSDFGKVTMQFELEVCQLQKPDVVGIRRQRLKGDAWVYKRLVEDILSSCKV

[13] = molecular target: Mitogen-activated protein kinase 13 (Homo sapiens) (UniProt O15264); experiment: Inhibition of human MAPK13 at 10 uM relative to control
Chain of Mitogen-activated protein kinase 13 (Homo sapiens) (O15264 whole entry): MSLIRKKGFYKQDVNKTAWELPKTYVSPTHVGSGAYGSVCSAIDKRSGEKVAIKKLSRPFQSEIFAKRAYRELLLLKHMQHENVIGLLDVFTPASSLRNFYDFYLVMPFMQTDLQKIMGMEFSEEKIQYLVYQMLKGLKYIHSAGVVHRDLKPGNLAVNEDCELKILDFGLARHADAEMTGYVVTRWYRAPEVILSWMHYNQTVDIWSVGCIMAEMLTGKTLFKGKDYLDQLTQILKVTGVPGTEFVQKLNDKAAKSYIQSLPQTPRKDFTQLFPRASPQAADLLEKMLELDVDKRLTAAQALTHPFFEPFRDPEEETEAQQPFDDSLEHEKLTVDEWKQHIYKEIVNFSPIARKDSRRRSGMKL

[14] = Protein binding in rat plasma assessed as unbound fraction; format: ADME, cell-free
Canis familiaris [15] = experiment: Antithrombotic activity in iv dosed Beagle dog assessed as restoration of blood flow administered via bolus infusion for 29 mins; format: functional, organism-based; conditions: Canis lupus familiaris
Method in brief: (§1)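 Modified Folts' model of thrombosis in a damaged, stenosed femoral artery of anesthetized dogs. Animals first received saline vehicle. Consecutive i.v. doses then followed, each given over a 30-min period as a bolus (0.03–1.3 μg kg−1) plus an infusion (0.005–0.24 μg kg min−1). Read-outs were cyclic flow reductions, expressed as % restoration of blood flow, plus bleeding time, blood loss and plasma drug exposure. Mean ± SEM, n = 6.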

[16] = Inhibition of PI3Kbeta in Beagle dog whole blood assessed as reduction in ADP-induced platelet aggregation preincubated for 5 mins followed by ADP addition and measured for 6 mins by impedance aggregometry; format: tissue-based; conditions: Canis lupus familiaris
Method in brief: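 Ex vivo whole blood impedance aggregometry (Multiplate) with ADP as agonist, using blood drawn from anesthetized dogs in the Folts' model. Dogs were given i.v. bolus plus infusion doses over consecutive 30-min periods. Inhibition was related to measured plasma drug concentration to derive EC50. Mean ± SEM, n = 6.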

Canis familiaris [17] = experiment: Antithrombotic activity in Beagle dog model of arterial thrombosis and bleeding assessed as increase in bleeding time at 0.005 to 0.24 ug/kg/min, iv via bolus for 29 mins and measured for 15 mins; format: functional, organism-based; conditions: Canis lupus familiaris; method in brief: as §1
Rattus norvegicus [18] = experiment: (§2) Insulin sensitizing activity in Sprague-Dawley rat hyperinsulinemic-euglycemic glucose clamp model assessed as glucose infusion rate required to maintain euglycemia during infusion of human insulin at 6000 ug/kg/min, iv for 2 mins followed by 300 ug/kg/min, iv for 28 mins measured during clamp 1 (reference value: 124 +/- 4 umol/min/kg); format: functional; conditions: time 30 min, 0.5 h
Method in brief: (§3)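 Anesthetized rats; hyperinsulinemic–euglycemic clamp with human insulin infused. A baseline clamp (Clamp1) was followed by a second clamp (Clamp2) with vehicle or drug i.v. The drug was given as a low dose (1000 μg kg−1 + 50 μg kg min−1) or a high dose (6000 μg kg−1 + 300 μg kg min−1). Steady-state glucose infusion rate for euglycemia was recorded, with plasma glucose, human insulin and total insulin; mean ± SEM, n = 4–5/group.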

Rattus norvegicus [19] = experiment: as §2, with “2” for “1”, “138” for “124”; format: functional; conditions: time 30 min, 0.5 h; method in brief: as §3
Rattus norvegicus [20] = experiment: Insulin sensitizing activity in Sprague-Dawley rat hyperinsulinemic-euglycemic glucose clamp model assessed as basal total insulin level during infusion of human insulin at 1000 ug/kg/min, iv for 2 mins followed by 50 ug/kg/min, iv for 28 mins (reference value: 0.3 +/- 0.1 nM); format: functional; conditions: time 30 min, 0.5 h; method in brief: as §3
Rattus norvegicus [21] = experiment: Insulin sensitizing activity in Sprague-Dawley rat hyperinsulinemic-euglycemic glucose clamp model assessed as total insulin level during infusion of human insulin at 6000 ug/kg/min, iv for 2 mins followed by 300 ug/kg/min, iv for 28 mins measured during clamp 1 (reference value: 2.2 +/- 0.1 nM); format: functional; conditions: time 30 min, 0.5 h; method in brief: as §3
[22] = Toxicity in Sprague-Dawley rat assessed as change in blood pressure at 1000 ug/kg, iv for 2 mins followed by 50 ug/kg/min, iv for 28 mins; format: organism-based; conditions: in vivo, 1 mg/kg, 0.5 h, time 30 min
Method in brief: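 Blood pressure was monitored in anesthetized rats during hyperinsulinemic–euglycemic clamps. There was an initial control period, then i.v. drug at 1000 μg kg−1 + 50 μg kg min−1 or 6000 μg kg−1 + 300 μg kg min−1. Heart rate was also recorded.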

[23] = Toxicity in Sprague-Dawley rat assessed as change in blood pressure at 30000 ug/kg, iv for 2 mins followed by 1500 ug/kg/min, iv for 28 mins; format: organism-based; conditions: in vivo, 30 mg/kg, 0.5 h, time 30 min
[24] = Toxicity in Sprague-Dawley rat assessed as change in heart rate at 30000 ug/kg, iv for 2 mins followed by 1500 ug/kg/min, iv for 28 mins; format: organism-based; conditions: in vivo, 30 mg/kg, 0.5 h, time 30 min
Method in brief: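 Overnight-fasted anesthetized rats got three consecutive escalating i.v. doses over 30 min each (n = 4/group). Heart rate and blood pressure were followed alongside end-of-interval blood samples for plasma drug exposure, glucose and insulin (relative HOMA index experiments).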

[25] = Toxicity in Sprague-Dawley rat hyperinsulinemic-euglycemic glucose clamp model assessed as change in heart rate at 6000 ug/kg/min, iv for 2 mins followed by 300 ug/kg/min, iv for 28 mins; format: organism-based; conditions: in vivo, 0.5 h, time 30 min
Method in brief: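 Anesthetized rats underwent two consecutive hyperinsulinemic–euglycemic clamps with human insulin infusion: a baseline Clamp1, then Clamp2 with vehicle or AZD6482 i.v. (n = 4–5/group). Blood pressure and heart rate were followed during control periods and after drug administration. Steady-state glucose infusion rate maintained euglycemia.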

## Cc1cc([C@@H](C)Nc2ccccc2C(=O)O)c2nc(N3CCOCC3)cc(=O)n2c1 [AZD-6482]
[1]
  IC50: 8 µM
Aurora kinase B
  IC50: 28 µM
[2]
  IC50: > 999 µM
[3]
  inhibition: 21%
[4]
  inhibition: 21%
[5]
  inhibition: 1.6%
[6]
  inhibition: -1.5%
[7]
  inhibition: -5.8%
[8]
  inhibition: 14%
[9]
  inhibition: 4.4%
[10]
  inhibition: 8.3%
[11]
  inhibition: 18%
[12]
  inhibition: 17%
[13]
  inhibition: -10%
[14]
  fraction unbound: 0.11
Canis familiaris [15]
  EC50: 0.35 µM
[16]
  EC50: 0.13 µM
Canis familiaris [17]
  Activity: inactive
Rattus norvegicus [18]
  Activity: 106 µmol/min/kg
Rattus norvegicus [19]
  Activity: 38 µmol/min/kg
Rattus norvegicus [20]
  Activity: 0.3 nM
Rattus norvegicus [21]
  Activity: 2.3 nM
[22]
  Activity: Non-Toxic
[23]
  Activity: Non-Toxic
[24]
  Activity: Non-Toxic
[25]
  Activity: Non-Toxic
